ChEMBL document CHEMBL4359890, “Design, synthesis of oleanolic acid-saccharide conjugates using click chemistry methodology and study of their anti-influenza activity” (Eur J Med Chem, 2019)
Activity calls are given as the source filed them. No cut-off for these calls is given here.

Tests used:
MDCK = assay: Cytotoxicity against dog MDCK cells assessed as reduction in cell viability at 100 uM measured after 40 hrs by Celltiter-Glo assay; assay type: cell-based, Canis lupus familiaris
Outline: (§1)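 Uninfected MDCK cells were grown overnight in 96-well plates with 1% FBS. They were then exposed to increasing compound concentrations, or to a single 100 μM screen, for 40 h, and viability was read by CellTiter-Glo. CC50 is the concentration causing 50% death of uninfected cells.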

Influenza A virus [1] = assay: Antiviral activity against Influenza A virus A/WSN/33 infected in MDCK cells assessed as reduction in virus-induced cytopathic effect at 100 uM after 40 hrs by Celltiter-Glo assay relative to control; assay type: functional; details: A/WSN/33, MDCK
Outline: (§2)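 This was a single-concentration screen at 100 μM in MDCK cells infected with A/WSN/33 at MOI 0.1. CPE protection was read by CellTiter-Glo after 40 h of incubation. The inhibition rate was expressed relative to 1% DMSO (final) negative control, with oseltamivir phosphate as the positive control. Experiments were run in triplicate.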

Influenza B virus [2] = assay: Antiviral activity against Influenza B virus B/Yamagata/16/88(BY) infected in MDCK cells assessed as inhibition of virus-induced cytopathic effect after 40 hrs by Celltiter-Glo assay; assay type: functional, organism-based
Outline: (§3)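 MDCK cells were seeded in 96-well plates, left overnight, then infected with influenza virus at MOI 0.1 and treated with the compound. After 40 h, viability was read by CellTiter-Glo luminescence. 1% DMSO (final) served as the negative control and oseltamivir phosphate as the positive control. IC50 is the concentration that inhibits virus-induced CPE by 50%, taken from dose-response curves in replicate independent experiments.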

Influenza A virus [3] = assay: Antiviral activity against Influenza A virus A/Victoria/361/2011(H3N2) infected in MDCK cells assessed as inhibition of virus-induced cytopathic effect after 40 hrs by Celltiter-Glo assay; assay type: functional, organism-based; outline: as §3
Influenza B virus [4] = assay: Potency index, ratio of OSV-p IC50 to compound IC50 for antiviral activity against Influenza B virus B/Yamagata/16/88(BY); assay type: functional
Influenza B virus [5] = assay: Antiviral activity against Influenza B virus B/Massachusetts/2/2012(BV) infected in MDCK cells assessed as inhibition of virus-induced cytopathic effect after 40 hrs by Celltiter-Glo assay; assay type: functional, organism-based; outline: as §3
Influenza B virus [6] = assay: Antiviral activity against Influenza B virus B/Sichuan/531/2018(BV) infected in MDCK cells assessed as inhibition of virus-induced cytopathic effect after 40 hrs by Celltiter-Glo assay; assay type: functional, organism-based; outline: as §3
[7] = biological target: Hemagglutinin (Influenza A virus) (UniProt B4URE7); assay: Inhibition of influenza A virus A/WSN/33 HA-mediated chicken erythrocytes hemagglutination pretreated with compound followed by erythrocytes addition measured after 30 mins
Outline: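 Compound was serially diluted 2-fold in saline and mixed with an equal volume of A/WSN/33 (H1N1) virus in V-bottom plates. Freshly prepared chicken red blood cells (1% v/v in saline) were then added. After 30 min at room temperature, erythrocyte aggregation was scored visually. Anti-HA antibody served as the positive control.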

[8] = Cytotoxicity against dog MDCK cells assessed as reduction in cell viability measured after 40 hrs by Celltiter-Glo assay; assay type: cell-based, Canis lupus familiaris; outline: as §1
Influenza A virus [9] = assay: Antiviral activity against Influenza A virus A/WSN/33 assessed as inhibition of virus-induced cytopathic effect after 40 hrs by Celltiter-Glo assay; assay type: functional, organism-based; details: A/WSN/33, 40 h; outline: as §3
[10] = Cytotoxicity against dog MDCK cells assessed as cell viability at 100 uM measured after 40 hrs by Celltiter-Glo assay relative to control; assay type: cell-based, Canis lupus familiaris; details: read-out: Activity; outline: as §1
[11] = Selectivity index, ratio of CC50 for MDCK cells to IC50 for influenza A virus A/WSN/33; assay type: toxicity; details: dog, read-out: Ratio CC50/IC50
Outline: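 SI was calculated as CC50 (uninfected MDCK, 40 h CellTiter-Glo) divided by IC50 (50% inhibition of A/WSN/33 replication in MDCK, MOI 0.1, 40 h CellTiter-Glo).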

Influenza A virus [12] = assay: Antiviral activity against Influenza A virus A/WSN/33 infected in MDCK cells assessed as reduction in virus-induced cytopathic effect at 100 uM after 40 hrs by Celltiter-Glo assay; assay type: functional, organism-based; outline: as §2

Hemagglutinin (Influenza A virus), sequence (B4URE7 as listed by the source): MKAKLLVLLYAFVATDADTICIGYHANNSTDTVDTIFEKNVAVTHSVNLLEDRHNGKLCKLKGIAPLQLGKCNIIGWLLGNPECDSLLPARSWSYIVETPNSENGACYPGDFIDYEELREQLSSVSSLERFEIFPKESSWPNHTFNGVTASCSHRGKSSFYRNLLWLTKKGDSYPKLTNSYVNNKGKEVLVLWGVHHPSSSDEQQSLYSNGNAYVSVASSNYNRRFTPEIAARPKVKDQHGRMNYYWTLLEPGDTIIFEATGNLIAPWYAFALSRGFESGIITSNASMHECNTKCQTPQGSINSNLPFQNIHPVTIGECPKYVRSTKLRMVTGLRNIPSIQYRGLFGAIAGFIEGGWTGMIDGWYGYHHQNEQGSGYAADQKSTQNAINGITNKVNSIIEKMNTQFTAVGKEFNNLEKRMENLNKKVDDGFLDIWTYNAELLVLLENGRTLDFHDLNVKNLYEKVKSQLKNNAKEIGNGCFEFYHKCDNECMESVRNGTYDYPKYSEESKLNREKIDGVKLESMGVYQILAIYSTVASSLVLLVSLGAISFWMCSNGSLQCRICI

Row | SMILES | Activity (MDCK) | inhibition at 100 µM (Influenza A virus [1]) | also measured
1 | CC(=O)O[C@@H]1[C@@H](OC(C)=O)[C@H](OC(C)=O)CO[C@H]1n1cc(CNC(=O)[C@]23CCC(C)(C)C[C@H]2C2=CC[C@@H]4[C@@]5(C)CC[C@H](O)C(C)(C)[C@@H]5CC[C@@]4(C)[C@]2(C)CC3)nn1 | Non-Toxic |  | 
2 | CC(=O)OC[C@H]1O[C@@H](n2cc(CNC(=O)[C@]34CCC(C)(C)C[C@H]3C3=CC[C@@H]5[C@@]6(C)CC[C@H](O)C(C)(C)[C@@H]6CC[C@@]5(C)[C@]3(C)CC4)nn2)[C@H](OC(C)=O)[C@@H](OC(C)=O)[C@@H]1O[C@@H]1O[C@H](COC(C)=O)[C@@H](OC(C)=O)[C@H](OC(C)=O)[C@H]1OC(C)=O | Non-Toxic |  | 
3 | CC(=O)OC[C@H]1O[C@@H](n2cc(CNC(=O)[C@]34CCC(C)(C)C[C@H]3C3=CC[C@@H]5[C@@]6(C)CC[C@H](O)C(C)(C)[C@@H]6CC[C@@]5(C)[C@]3(C)CC4)nn2)[C@H](OC(C)=O)[C@@H](OC(C)=O)[C@@H]1O[C@H]1O[C@H](COC(C)=O)[C@@H](OC(C)=O)[C@H](OC(C)=O)[C@H]1OC(C)=O | Non-Toxic |  | 
4 | C[C@@H]1O[C@@H](n2cc(CNC(=O)[C@]34CCC(C)(C)C[C@H]3C3=CC[C@@H]5[C@@]6(C)CC[C@H](O)C(C)(C)[C@@H]6CC[C@@]5(C)[C@]3(C)CC4)nn2)[C@H](O)[C@H](O)[C@H]1O | Toxic | 75% | 
5 | CC1(C)CC[C@]2(C(=O)NCc3cn([C@@H]4OC[C@@H](O)[C@H](O)[C@H]4O)nn3)CC[C@]3(C)C(=CC[C@@H]4[C@@]5(C)CC[C@H](O)C(C)(C)[C@@H]5CC[C@]43C)[C@@H]2C1 | Toxic | 75% | 
6 | CC(=O)OC[C@H]1O[C@@H](n2cc(CNC(=O)[C@]34CCC(C)(C)C[C@H]3C3=CC[C@@H]5[C@@]6(C)CC[C@H](O)C(C)(C)[C@@H]6CC[C@@]5(C)[C@]3(C)CC4)nn2)[C@H](OC(C)=O)[C@@H](OC(C)=O)[C@@H]1OC(C)=O | Non-Toxic |  | 
7 | CC1(C)CC[C@]2(C(=O)NCc3cn([C@@H]4O[C@H](CO)[C@@H](O[C@@H]5O[C@H](CO)[C@@H](O)[C@H](O)[C@H]5O)[C@H](O)[C@H]4O)nn3)CC[C@]3(C)C(=CC[C@@H]4[C@@]5(C)CC[C@H](O)C(C)(C)[C@@H]5CC[C@]43C)[C@@H]2C1 | Non-Toxic |  | 
8 | CC1(C)CC[C@]2(C(=O)NCc3cn([C@@H]4O[C@H](CO)[C@@H](O)[C@H](O)[C@H]4O)nn3)CC[C@]3(C)C(=CC[C@@H]4[C@@]5(C)CC[C@H](O)C(C)(C)[C@@H]5CC[C@]43C)[C@@H]2C1 | Non-Toxic | > 75% | IC50 (Influenza B virus [2]): 5.54 µM; IC50 (Influenza A virus [3]): 10.4 µM; Ratio IC50 (Influenza B virus [4]): 4; IC50 (Influenza B virus [5]): 11.5 µM; IC50 (Influenza B virus [6]): 26.1 µM; inhibition [7]: Active; CC50 at 40 h [8]: > 100 µM; IC50 (Influenza A virus [9]): 5.47 µM; viability at 40 h, 100 µM [10]: > 75%; selectivity ratio [11]: > 18.3
9 | CC1(C)CC[C@]2(C(=O)NCc3cn([C@@H]4OC[C@H](O)[C@H](O)[C@H]4O)nn3)CC[C@]3(C)C(=CC[C@@H]4[C@@]5(C)CC[C@H](O)C(C)(C)[C@@H]5CC[C@]43C)[C@@H]2C1 | Non-Toxic | > 75% | CC50 at 40 h [8]: > 100 µM; IC50 (Influenza A virus [9]): 12.9 µM; viability at 40 h, 100 µM [10]: > 75%; selectivity ratio [11]: > 7.73
10 | CC1(C)CC[C@]2(C(=O)NCc3cn([C@H]4O[C@H](CO)[C@@H](O)[C@H](O)[C@@H]4O)nn3)CC[C@]3(C)C(=CC[C@@H]4[C@@]5(C)CC[C@H](O)C(C)(C)[C@@H]5CC[C@]43C)[C@@H]2C1 | Non-Toxic |  | 
11 | CC(=O)OC[C@H]1O[C@@H](n2cc(CNC(=O)[C@]34CCC(C)(C)C[C@H]3C3=CC[C@@H]5[C@@]6(C)CC[C@H](O)C(C)(C)[C@@H]6CC[C@@]5(C)[C@]3(C)CC4)nn2)[C@H](OC(C)=O)[C@@H](OC(C)=O)[C@@H]1O[C@H]1O[C@H](COC(C)=O)[C@@H](O[C@H]2O[C@H](COC(C)=O)[C@@H](OC(C)=O)[C@H](OC(C)=O)[C@H]2OC(C)=O)[C@H](OC(C)=O)[C@H]1OC(C)=O | Non-Toxic |  | Activity (Influenza A virus [12]): inactive
